# Reference: ChEMBL document CHEMBL1147044, “Design of helical, oligomeric HIV-1 fusion inhibitor peptides with potent activity against enfuvirtide-resistant virus” (Proc Natl Acad Sci U S A, 2007)
# Experiments:
# [1] = tested on: Human immunodeficiency virus 1; assay: Binding affinity to HIV1 gp41 heptad repeat 1 region assessed as thermal stability of HR1/HR2 peptide bundle complex at 1 uM in presence of 8M urea
# [2] = tested on: Human immunodeficiency virus 1; assay: Antiviral activity against HIV1 098-T651 isolate infected in human PBMCs by reverse transcriptase assay; format: functional, organism-based
# In short: (§1)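 CD8-depleted activated PBMC targets infected at high MOI by spinoculation; infected cells incubated with uninfected targets at 2 × 10⁵ cells per well with serially diluted peptide for 9 days. Fresh compound added and samples taken every 2–3 days. Replication read by reverse transcriptase assay; IC50 from reduction in RT signal relative to infected untreated wells.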
# [3] = Half life in cynomolgus monkey at 1 to 2 mg/kg, iv; format: ADME, organism-based, Macaca fascicularis; parameters: dose 1-2 mg/kg, route intravenous; details: in vivo
# In short: (§2)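 Male cynomolgus monkeys received a single i.v. dose of about 1–2 mg/kg in isotonic phosphate-mannitol vehicle, given as cassettes (typically n ≤ 8). Plasma was protein-precipitated with 0.5% formic acid in acetonitrile and peptide measured by reversed-phase HPLC. Parameters were fitted with mono- or biexponential models.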
# [4] = Clearance in cynomolgus monkey at 1 to 2 mg/kg, iv; format: ADME, organism-based, Macaca fascicularis; parameters: dose 1-2 mg/kg, route intravenous; details: in vivo
# In short: as §2
# [5] = tested on: Human immunodeficiency virus 1; assay: Antiviral activity against HIV1 3B infected in human PBMCs by reverse transcriptase assay; format: functional, organism-based; details: Human immunodeficiency virus 1, 3B
# In short: as §1
# [6] = tested on: Human immunodeficiency virus 1; assay: Antiviral activity against HIV1 098 isolate infected in human PBMCs by reverse transcriptase assay; format: functional, organism-based
# In short: as §1
# [7] = tested on: Human immunodeficiency virus 1; assay: Antiviral activity against HIV1 098-T20 isolate infected in human PBMCs by reverse transcriptase assay; format: functional, organism-based
# In short: as §1
# [8] = tested on: Human immunodeficiency virus 1; assay: Antiviral activity against HIV1 098-T1249 isolate infected in human PBMCs by reverse transcriptase assay; format: functional, organism-based
# In short: as §1
Tm [1] [°C],IC50 [2] [µg/mL],half-life [3] [h],clearance [4] [mL/min/kg],IC50 [5] [µg/mL],IC50 [6] [µg/mL],IC50 [7] [µg/mL],IC50 [8] [µg/mL],Substance
82,0.242,8.6,0.133,0.03,0.054,0.084,0.147,H-TTWEAWDRAIAEYAARIEALIRALQELQEKNEAALREL-OH
85,0.196,12.4,0.2,0.019,0.043,0.079,0.038,H-TTWEAWDRAIAEYAARIEALIRALQEQQEKNEAILREL-OH

# The remaining lines, values behind:
Substance,Tm [1] [°C],IC50 [2] [µg/mL],half-life [3] [h],clearance [4] [mL/min/kg],IC50 [5] [µg/mL],IC50 [6] [µg/mL],IC50 [7] [µg/mL],IC50 [8] [µg/mL]
H-TTWEAWDRAIAEYAARIEALIRAAQEQQEKLEAVLREL-OH,85,0.242,28.6,0.0667,0.022,0.049,0.093,0.046
H-TTWEAWDRAIAEYAARIEALIRASQEQQEKNEAELREL-OH,78,1.31,1.2,1.43,0.006,0.013,0.022,0.072
enfuvirtide,< 5,47.8,8.8,0.667,0.006,0.05,0.526,55
